From ChEMBL document CHEMBL4152184, “NB 06: From a simple lysosomotropic aSMase inhibitor to tools for elucidating the role of lysosomes in signaling apoptosis and LPS-induced inflammation” (Eur J Med Chem, 2018)
Activity calls are given as the source filed them. The calls are words filed in the database; no cut-off is given here.

Columns and labels:
PBMC [1] = experiment: Inhibition of mmLDL-stimulated apoptosis in human PBMC assessed as apoptotic cells at 2 uM preincubated for 30 mins followed by mmLDL stimulation measured after 4 hrs by YO-PRO-1/Hoechst 33342 staining based assay (reference value: 100%); format: functional; design: scale not given: the % may be the effect or the level left
How it was run: (§1)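 PBMC pre-incubated 30 min with 2 μM compound, then stimulated with mmLDL (27 μg/mL; line 5) or TNFalpha (3 ng/mL; line 1) for 4 h. Apoptotic cells stained with YO-PRO-1 and all cells with Hoechst 33342. Each plate had control, stimulus, compound alone and compound plus stimulus; n = 3. Values are on a 0% (untreated control, corrected for spontaneous apoptosis) to 100% (stimulus alone) scale; means ± SE.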

[2] = target: T1, Sphingomyelin phosphodiesterase (Homo sapiens, UniProt P17405); experiment: Inhibition of mmLDL-stimulated acid sphingomyelinase in human PBMC lysates using BODIPY FL C5-sphingomyelin as substrate preincubated for 30 mins followed by mmLDL stimulation measured after 2 hrs by HPLC method
T1 sequence (P17405 whole entry): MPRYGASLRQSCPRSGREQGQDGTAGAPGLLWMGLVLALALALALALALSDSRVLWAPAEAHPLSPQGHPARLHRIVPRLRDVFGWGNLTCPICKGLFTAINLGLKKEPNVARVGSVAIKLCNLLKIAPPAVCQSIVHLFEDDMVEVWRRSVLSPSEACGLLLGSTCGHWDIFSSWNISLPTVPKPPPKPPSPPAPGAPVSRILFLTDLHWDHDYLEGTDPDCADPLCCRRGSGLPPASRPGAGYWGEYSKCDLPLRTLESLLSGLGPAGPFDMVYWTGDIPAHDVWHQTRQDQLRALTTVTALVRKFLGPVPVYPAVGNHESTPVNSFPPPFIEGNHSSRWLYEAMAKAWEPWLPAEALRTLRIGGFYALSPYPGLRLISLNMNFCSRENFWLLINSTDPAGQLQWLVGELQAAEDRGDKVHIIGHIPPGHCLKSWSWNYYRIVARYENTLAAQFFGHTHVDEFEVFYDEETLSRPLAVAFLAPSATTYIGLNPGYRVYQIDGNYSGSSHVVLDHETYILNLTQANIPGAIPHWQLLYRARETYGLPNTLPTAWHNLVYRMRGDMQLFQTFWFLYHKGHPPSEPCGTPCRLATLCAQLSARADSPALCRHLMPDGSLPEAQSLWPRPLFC

PBMC [3] = experiment: Inhibition of TNFalpha-stimulated apoptosis in human PBMC assessed as apoptotic cells at 2 uM preincubated for 30 mins followed by TNFalpha stimulation measured after 4 hrs by YO-PRO-1/Hoechst 33342 staining based assay relative to control; format: functional; design: scale not given: the % may be the effect or the level left; how it was run: as §1
[4] = target: T2, Sphingomyelin phosphodiesterase (Homo sapiens) (UniProt P17405); experiment: Inhibition of mmLDL-stimulated acid sphingomyelinase in human PBMC lysates at 0.5 to 50 uM preincubated for 30 mins followed by mmLDL stimulation measured after 4 hrs by YO-PRO-1/Hoechst 33342 staining based assay
T2 sequence (whole entry): T1 sequence (P17405 whole entry)

[5] = target: T2, Sphingomyelin phosphodiesterase (Homo sapiens); experiment: Inhibition of mmLDL-stimulated acid sphingomyelinase in human PBMC lysates assessed as enzyme residual activity at 25 uM using BODIPY FL C5-sphingomyelin as substrate preincubated for 30 mins followed by mmLDL stimulation measured after 2 hrs by HPLC method

IC50 [2] [µM] | inhibition [4] | Activity [5] [%] | SMILES | Activity (PBMC [1]) [%] | Activity (PBMC [3]) [%]
10 | – | – | COc1ccc(CCN(C)CCC=C2c3ccccc3CCc3ccccc32)cc1 | 10 | –
> 250 | – | – | COc1ccc(Cn2c(=O)c3ccccc3n(Cc3ccc(OC)cc3)c2=O)cc1 | 4 | –
116 | – | – | COc1ccc(CCNCCNc2cccc3ccccc23)cc1 | 87 | –
31 | – | – | COc1ccc(CCN(C)CCCN2c3ccccc3CCc3ccccc32)cc1OC | 73 | –
17 | – | – | COc1ccc(CCN(C)CCCN2Cc3ccccc3CCc3ccccc32)cc1 | 8 | 2
11 | – | – | CN(C)CCCN1c2ccccc2Sc2ccc(Cl)cc21 [CHLORPROMAZINE] | – | –
> 250 | – | – | COc1ccc(CCN2CCn3c4c(c5ccccc53)CCCC42)cc1 (stereo not given) | 19 | –
156 | – | – | COc1ccc(Cn2c3ccccc3c3ccccc32)cc1 | 14 | 30
15 | – | – | COc1ccc(CCN2CCCn3c4c(c5ccccc53)CCCC42)cc1 (stereo not given) | 25 | –
107 | – | – | COc1ccc(CC(=O)N(C)CCCN2c3ccccc3CCc3ccccc32)cc1 | 69 | –
13 | – | – | COc1ccc(CCN(C)CCCN2c3ccccc3Oc3ccccc32)cc1OC | 36 | –
17 | – | – | COc1ccc(CCN(C)CCN2c3ccccc3CCc3ccccc32)cc1 | 49 | 35
10 | Active | – | COc1cc(CCN(C)CCCn2c3ccccc3c3ccccc32)c(OC)cc1CCN(C)CCCn1c2ccccc2c2ccccc21 | 7 | –
– | – | 20 | CNCCCN1c2ccccc2CCc2ccccc21 | – | –
9 | – | – | COc1ccc(CCN(C)CCCN2c3ccccc3Sc3ccccc32)cc1 | 100 | –
14 | – | – | COc1ccc(CCN(C)CCCn2c3ccccc3c3ccccc32)cc1OC | 24 | 41
17 | – | – | COc1ccc(CCNCCCNC2c3ccccc3CCc3ccccc32)cc1 | – | –
> 250 | – | – | COc1ccc(CC(=O)N(C)CCN2c3ccccc3CCc3ccccc32)cc1 | 94 | 90
> 250 | – | – | COc1ccc(CC(=O)N(C)CCCN2c3ccccc3Sc3ccc(Cl)cc32)cc1OC | 41 | –

Second part, the molecule before the results:

SMILES | IC50 [2] [µM] | inhibition [4] | Activity [5] [%] | Activity (PBMC [1]) [%] | Activity (PBMC [3]) [%]
COc1ccc(CCN2CCCN(C3c4ccccc4CCc4ccccc43)C2)cc1 | – | – | – | 27 | 17
COc1ccc(CCN2[C@H](C)CN(CCCn3c4ccccc4c4ccccc43)C[C@@H]2C)cc1OC | 141 | – | – | 35 | –
COc1ccc(CCN2CCN(CCn3c4ccccc4c4ccccc43)CC2)cc1 | – | – | – | 14 | 16
COc1ccc(CCN(C)CCCN2c3ccccc3Sc3ccc(Cl)cc32)cc1 | – | – | – | 71 | –
COc1ccc(CCN(C)CCCn2ccc3ccccc32)cc1 | 21 | – | – | 84 | –
COc1ccc(CCN(C)CCN2c3ccccc3CCc3ccccc32)cc1OC | – | – | – | 30 | 58
COc1ccc(Cn2c(=O)[nH]c3ccccc3c2=O)cc1 | > 250 | – | – | 57 | 59
COc1ccc(CCN(C)CCCN2c3ccccc3Sc3ccc(Cl)cc32)cc1OC | 12 | – | – | 31 | 18
COc1ccc(CCN(C)CCN2c3ccccc3Sc3ccccc32)cc1 | – | – | – | 25 | 25
COc1ccc(CCN(C)CCCN(c2ccccc2)c2ccccc2)cc1 | > 250 | – | – | 35 | –
COc1ccc(CCNCCCNC2c3ccccc3CCc3ccccc32)cc1OC | 39 | – | – | 43 | –
COc1ccc(CCN(C)CCCN2c3ccccc3Oc3ccccc32)cc1 | – | – | – | 25 | 43
COc1ccc(CCNCc2cccc3ccccc23)cc1OC | 96 | – | – | 86 | –
COc1ccc(CCN(C)CCCN2C(=O)COc3ccccc32)cc1 | 38 | – | – | – | –
COc1ccc(CCN(C)CCn2c3ccccc3c3ccccc32)cc1 | 6 | – | – | 9 | 55
COc1ccc(CCN(C)C(F)(F)C(F)(F)C(F)(F)C(F)(F)n2c3ccccc3c3ccccc32)cc1 | > 250 | – | – | 80 | –
COc1ccc(CCN(C)CCCN(c2ccccc2)c2ccccc2)cc1OC | – | – | – | 59 | –
COc1ccc(CCN(C)CCN2c3ccccc3Sc3ccccc32)cc1OC | – | – | – | 72 | –
COc1ccc(CCNCCNc2cccc3ccccc23)cc1OC | 112 | – | – | 65 | –
COc1ccc(CN2C(=O)COc3ccccc32)cc1 | > 250 | – | – | 100 | –
COc1ccc(CCN(C)CCCN2c3ccccc3Sc3ccccc32)cc1OC | 16 | – | – | 52 | –
COc1ccc(CCNCc2cccc3ccccc23)cc1 | 240 | – | – | 100 | –
COc1ccc(CCN(Cc2ccccc2)c2ccccn2)cc1 | > 250 | – | – | 85 | –
COc1ccc(CC(=O)N(C)CCCn2c3ccccc3c3ccccc32)cc1 | > 250 | – | – | 100 | –
COc1ccc(CCN2[C@H](C)CN(CCCN3c4ccccc4Oc4ccccc43)C[C@@H]2C)cc1 | 43 | – | – | 10 | –
COc1ccc(CN(C)CCCn2c3ccccc3c3ccccc32)cc1 | – | – | – | 17 | –
COc1ccc(CCN(C)CCC=C2c3ccccc3CCc3ccccc32)cc1OC | 10 | – | – | 79 | –
CN(C)CCCN1c2ccccc2CCc2ccccc21 [IMIPRAMINE] | 5 | – | – | 15 | 16
COc1ccc(CCN(C)CCCN2c3ccccc3CCc3ccccc32)cc1 | – | – | – | 36 | 30
COc1ccc(CCN2[C@H](C)CN(CCCn3c4ccccc4c4ccccc43)C[C@@H]2C)cc1 | – | – | – | 25 | 0
